These results are taken from ChEMBL document CHEMBL2311439, “New bis-thiazolium analogues as potential antimalarial agents: design, synthesis, and biological evaluation” (J Med Chem, 2013).

A value given as a limit tells only on which side of the number the result lay.

Data set [1] relates to Plasmodium vinckei petteri. Description: Antimalarial activity against Plasmodium vinckei petteri 279BY infected in Swiss mouse administered as ip qd for 4 days measured on day 5. The class given is functional. In outline:
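Female Swiss mice infected intravenously with 10⁷ P. vinckei petteri 279BY parasites (parasitemia 0.5−1% on day 1). Compounds in DMSO, 0.9% NaCl or intralipid/DMSO (90/10) given ip once daily on days 1−4 postinfection. Parasitemia read on day 5. ED₅₀ is the dose giving 50% parasitemia inhibition, determined only when parasitemia fell by at least 85%. Three mice per dose.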

For another data set, the system named is Plasmodium falciparum. Description: Antiplasmodial activity against Plasmodium falciparum Nigeria infected in human erythrocytes assessed as incorporation of [3H]hypoxanthine after 48 hrs. The class given is functional, organism-based. In outline:
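Nigerian-strain P. falciparum-infected erythrocytes at 1.5% final hematocrit and 0.6% parasitemia, grown in Hepes-buffered RPMI 1640 with 10% AB human serum. Drugs dissolved in DMSO, final DMSO ≤0.25%. Modified Desjardins test: [³H]hypoxanthine incorporation measured after 48 h drug contact. IC₅₀ is the concentration giving 50% growth inhibition. Two independent experiments.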

The nature of data set [2]: Therapeutic index, ratio of ED50 for human Jurkat cells to IC50 for Plasmodium falciparum Nigeria infected in human erythrocytes. The class given is cell-based.
The next data set has as its system Jurkat. Nature of the data set: Cytotoxicity against human Jurkat cells after 24 hrs by [3H]thymidine incorporation assay. The class given is cell-based. In outline: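 Human Jurkat lymphoblasts exposed to compounds for 24 h, then [³H]thymidine added to gauge viability. Values are means of two independent experiments run in duplicate, differing by less than 40%.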
(In general: Uptake of a labelled nucleoside into DNA is a usual measure of proliferation.)

A further data set deals with Mus musculus. Nature of the data set: Toxicity in ip dosed Swiss mouse administered for 4 days measured on day 5. The class given is organism-based. Particulars: in vivo, 96 h.
Data set [3] in a line: Oral bioavailability in Sprague-Dawley rat at 12 mg/kg. Particulars: in vivo. The class given is ADME, organism-based.

By ED50 is commonly meant the midpoint of the dose-response relation. As a reminder, the IC50 is the midpoint of a concentration-inhibition curve. In the case of `Cc1c(CCO)sc[n+]1CCCCc1ccc(CCCC[n+]2csc(CCO)c2C)s1.[Cl-].[Cl-]`, the ED50 in data set [1] is > 0.6 mg/kg. For the same compound, the IC50 in the data set with Plasmodium falciparum came out at 0.0165 µM.
For the compound `COCCc1sc[n+](CCCCc2ccc3ccc(CCCC[n+]4csc(CCOC)c4C)cc3c2)c1C.[Cl-].[Cl-]`, in data set [2], the selectivity ratio was 170000. For the same compound, the figures for the IC50 with Jurkat and in the data set on Plasmodium falciparum were 465 µM and 0.0063 µM, respectively. The median effective dose (ED50) in data set [1] was found to be 0.5 mg/kg.
Turning to `COCCc1sc[n+](CCOc2ccc(C(=O)c3ccc(OCC[n+]4csc(CCOC)c4C)cc3)cc2)c1C.[Cl-].[Cl-]`, in the data set on Mus musculus, the Activity result was “Non-toxic”. Further, the ED50 in data set [1] was > 2 mg/kg. Further, in the data set with Plasmodium falciparum, the IC50 stood at 0.08 µM.
With `COCCc1sc[n+](CCOc2ccc(-c3ccc(OCC[n+]4csc(CCOC)c4C)cc3)cc2)c1C.[Br-].[Br-]`, in data set [1], the ED50 was > 0.6 mg/kg. Besides, the IC50 with Plasmodium falciparum was determined as 0.0185 µM.
For `COCCc1sc[n+](CCCCCn2cc(CCC[n+]3csc(CCOC)c3C)nn2)c1C`, the IC50 with Plasmodium falciparum was found to be 1.2 µM.
Consider `COCCc1sc[n+](CC#Cc2ccc(C#CC[n+]3csc(CCOC)c3C)cc2)c1C`, for which the IC50 in the data set on Plasmodium falciparum amounted to 0.42 µM.
For the compound `Cc1c(CCO)sc[n+]1CCCCCCCCCCCC[n+]1csc(CCO)c1C.[Br-].[Br-]` [ALBITIAZOLIUM BROMIDE], the selectivity ratio in data set [2] was determined as 150000. The compound further had an IC50 with Jurkat of 347 µM. The compound also gave a median effective dose (ED50) in data set [1] of 0.2 mg/kg.
For `COCCc1sc[n+](Cc2ccc(OCCCCCOc3ccc(C[n+]4csc(CCOC)c4C)cc3)cc2)c1C.[Cl-].[Cl-]`, the ED50 in data set [1] was > 0.4 mg/kg. The IC50 in the data set with Plasmodium falciparum came to 0.313 µM.
For the compound `Cc1c(CCOCCCCCCOCCc2sc[n+](C)c2C)sc[n+]1C`, the IC50 in the data set with Plasmodium falciparum is 0.12 µM.
`COCCc1sc[n+](CCCCc2ccc(-c3ccc(CCCC[n+]4csc(CCOC)c4C)cc3)cc2)c1C.[Cl-].[Cl-]` yielded an ED50 in data set [1] of 0.7 mg/kg. The IC50 in the data set with Plasmodium falciparum worked out at 0.0025 µM.
The like results for `COCCc1sc[n+](CCCc2ccc(CCC[n+]3csc(CCOC)c3C)cc2)c1C.[Cl-].[Cl-]` were, in that order, > 1 mg/kg and 0.0365 µM.
On to `COCCc1sc[n+](CCCCc2ccc(CCCC[n+]3csc(CCOC)c3C)c3ccccc23)c1C.[Cl-].[Cl-]`, for which the ED50 in data set [1] was > 0.6 mg/kg. In addition, in the data set on Plasmodium falciparum, the IC50 turned out to be 0.0021 µM.
Regarding `Cc1c(CCO)sc[n+]1CCCc1ccc(CCC[n+]2csc(CCO)c2C)cc1.[Cl-].[Cl-]`, the ED50 in data set [1] is > 0.5 mg/kg. For the same compound, the IC50 in the data set with Plasmodium falciparum turned out to be 0.0775 µM.
The like results for `COCCc1sc[n+](CCCCc2cccc(CCCC[n+]3csc(CCOC)c3C)c2)c1C.[Cl-].[Cl-]` were, in that order, > 1 mg/kg and 0.009 µM.
Turning to `Cc1c(CCOCc2cn(CCc3sc[n+](Cc4ccccc4)c3C)nn2)sc[n+]1Cc1ccccc1`, in the data set with Plasmodium falciparum, the IC50 is 0.64 µM.
On the same count and under the same terms, the value for `Cc1c(CCOCCCCCCOCCc2sc[n+](Cc3ccccc3)c2C)sc[n+]1Cc1ccccc1` was 0.015 µM; that for `Cc1c(CCOCc2cn(CCc3sc[n+](C)c3C)nn2)sc[n+]1C` was 10 µM; that for `COCCc1sc[n+](CCCc2cn(CCc3sc[n+](Cc4ccccc4)c3C)nn2)c1C` was 7 µM.
Consider `Cc1c(CCO)sc[n+]1CCOc1ccc(Cc2ccc(OCC[n+]3csc(CCO)c3C)cc2)cc1.[Cl-].[Cl-]`, for which, in data set [1], the ED50 is > 1 mg/kg. For the same compound, the IC50 in the data set with Plasmodium falciparum was 0.022 µM.
Turning to `COCCc1sc[n+](CCCc2cn(CCc3sc[n+](C)c3C)nn2)c1C`, in the data set on Plasmodium falciparum, the IC50 amounted to 8.2 µM.
Regarding `Cc1c(CCO)sc[n+]1CCCCc1ccc(CCCC[n+]2csc(CCO)c2C)c2ccccc12.[Cl-].[Cl-]`, in data set [1], the ED50 was > 0.6 mg/kg. Further, the IC50 with Plasmodium falciparum is 0.0067 µM.
By bioavailability is commonly meant dose-corrected exposure relative to a reference, in per cent. `C/C(=C1\CCOC(=O)S1)N(C=O)CCCCCCCCCCCCN(C=O)/C(C)=C1\CCOC(=O)S1`: the bioavailability in data set [3] stood at 15%.
Consider `COCCc1sc[n+](CCCCc2ccc(CCCC[n+]3csc(CCOC)c3C)s2)c1C.[Cl-].[Cl-]`, for which the IC50 amounted to 63 µM in the data set with Jurkat and 0.0027 µM with Plasmodium falciparum. Also, in data set [1], the 50% effective dose (ED50) was determined as 0.28 mg/kg.
Take `COCCc1sc[n+](CCCCc2ccc(CCCC[n+]3csc(CCOC)c3C)cc2)c1C.[Cl-].[Cl-]`: the Activity entry in the data set with Mus musculus is reported as “Non-toxic”. Moreover, the median effective dose (ED50) in data set [1] came out at 0.13 mg/kg. The IC50 in the data set on Plasmodium falciparum turned out to be 0.0083 µM.
Take `Cc1c(CCO)sc[n+]1CC#Cc1ccc(C#CC[n+]2csc(CCO)c2C)cc1`: in the data set with Plasmodium falciparum, the IC50 was determined as 1.25 µM.
Consider `COCCc1sc[n+](CCOc2ccc(Cc3ccc(OCC[n+]4csc(CCOC)c4C)cc3)cc2)c1C.[Cl-].[Cl-]`, for which the ED50 in data set [1] was > 1 mg/kg. In addition, the IC50 with Plasmodium falciparum was found to be 0.0225 µM.
For `Cc1c(CCO)sc[n+]1CCCCc1ccc(CCCC[n+]2csc(CCO)c2C)cc1.[Cl-].[Cl-]`, in that order: 1.2 mg/kg and 0.0205 µM.
As to `Cc1c(CCO)sc[n+]1CCC#Cc1ccc(C#CCC[n+]2csc(CCO)c2C)cc1`, the IC50 in the data set with Plasmodium falciparum came to 0.173 µM.
